Bioassay records deposited in PubChem by Sanford-Burnham Center for Chemical Genomics.
The list is not random: actives were taken first. Their share in the collection is about 2.4%.
STEP block = STEP phosphatase inhibitors, primary screen, biochemical, fluorescence intensity, uHTS. Tyrosine-protein phosphatase non-receptor type 5 (Homo sapiens), P54829. recombinant STEP, OMFP fluorogenic substrate. inhibition, % at 20 µM. hit rate 0.25% among 360,000. AID 588621, 2011;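 active means inhibition at 20 µM, scaled per plate between control wells, above about 37%, limit read from the data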;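 further: 0% = DMSO with enzyme and substrate and 100% = substrate only without enzyme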
Target sequence (P54829 whole entry, looked up): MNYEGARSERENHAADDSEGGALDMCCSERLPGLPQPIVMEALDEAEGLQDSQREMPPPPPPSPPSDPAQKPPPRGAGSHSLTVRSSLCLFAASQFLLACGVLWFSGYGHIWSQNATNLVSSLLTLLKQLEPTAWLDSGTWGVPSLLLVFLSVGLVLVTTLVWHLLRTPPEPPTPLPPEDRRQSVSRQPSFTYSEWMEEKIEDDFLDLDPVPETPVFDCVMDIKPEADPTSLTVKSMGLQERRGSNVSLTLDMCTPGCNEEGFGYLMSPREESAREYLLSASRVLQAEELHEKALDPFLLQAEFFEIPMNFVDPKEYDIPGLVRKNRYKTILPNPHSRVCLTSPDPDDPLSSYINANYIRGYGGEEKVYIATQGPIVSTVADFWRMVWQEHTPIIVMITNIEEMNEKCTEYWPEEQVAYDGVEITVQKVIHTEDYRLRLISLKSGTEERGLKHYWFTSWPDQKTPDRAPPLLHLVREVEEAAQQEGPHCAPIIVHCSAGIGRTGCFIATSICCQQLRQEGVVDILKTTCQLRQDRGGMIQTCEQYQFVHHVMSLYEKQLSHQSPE
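System: STEP phosphatase, cell-free reaction; Buffer or medium: Bis-Tris pH 6.0 buffer with DTT, detergent; Incubation: 20 min at room temperature, dark; Measured by: fluorescence, 480/540 nm.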
Scp1 inh = Scp-1 phosphatase inhibitors, primary screen, biochemical, colorimetric, uHTS | hit rate 0.88% among 340,000 | Carboxy-terminal domain RNA polymerase II polypeptide A small phosphatase 1 (Homo … | Recombinant Scp1, phosphopeptide, malachite green phosphate absorbance | inhibition, % at 20 µM | AID 493091, 2011;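 active means inhibition above about 50% at 20 µM, limit read from the data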;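 further: plate controls were DMSO wells with enzyme for no effect and wells lacking enzyme for full effect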
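Incubation: 45 min enzyme reaction at room temperature / System: truncated SCP-1 phosphatase (76-261aa) / Reagent: Phospho 17-mer peptide substrate / Buffer or medium: Acidic Tris acetate buffer with magnesium and detergent / Signal: absorbance at 630 nm / Doses: one concentration, 20 µM, with 1.0% DMSO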
LMPTP inh = LMPTP phosphatase inhibitors, primary screen, biochemical, fluorescence intensity, uHTS | inhibition, % at 20 µM | recombinant LMPTP-A, OMFP fluorogenic substrate | hit rate 0.22% among 360,000 | Low molecular weight phosphotyrosine protein phosphatase (Homo sapiens), P24666;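 active means compounds that cut the enzyme signal by at least half of the control window in the single-dose screen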;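 further: plate controls were DMSO wells with enzyme plus substrate for no effect and substrate without enzyme for full effect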
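Test system: LMPTP-A phosphatase enzyme. Amount: LMPTP-A at 0.625 nM final in the reaction. Reagent: OMFP substrate, 400 µM final. Times: 50 min at room temperature. Signal: endpoint fluorescence intensity from OMFP dephosphorylation. Read-out basis: % inhibition. Benchmarks: no-enzyme and uninhibited controls.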
SUMO1-SIM PPI = modulators of SUMO1 protein-protein interactions, primary screen, biochemical, uHTS; SUMO1 binding to a labelled peptide, TR-FRET, 1 h; inhibition, % at 20 µM; hit rate 0.33% among 360,000; Small ubiquitin-related modifier 1 (Homo sapiens), P63165; in the data active means inhibition above about 37%
DNMT1 inh = human DNMT1 methyltransferase inhibitors, primary screen, biochemical, molecular beacon, fluorescence, HinP1I cleavage, uHTS | AID 588458, 2011 | DNA (cytosine-5)-methyltransferase 1 (Homo sapiens), P26358 | inhibition (reported as % activation of signal), % at 10 µM | hit rate 0.83% among 360,000; in the data active means inhibition above about 50%
NadD inh = inhibitors of S. aureus NadD, primary screen, biochemical, colorimetric, uHTS | Nicotinate-nucleotide adenylyltransferase NadD (Staphylococcus aureus N315) | purified NadD enzyme, colorimetric absorbance read-out | inhibition, % at 20 µM | hit rate 0.78% among 360,000; in the data active means inhibition above about 26%
Numbers without * were called inactive; i = inactive; x = not tested or not shown; + = active, no number.

SMILES | STEP block | Scp1 inh | LMPTP inh | SUMO1-SIM PPI | DNMT1 inh | NadD inh
Cc1cc(C)n(-c2nc3ccccc3nc2Nc2ccc3c(c2)OCO3)n1 | 0 | -12 | 3 | 5 | -10 | -4
CCC(CC)C1=NN2C(=N)/C(=C\c3cc(C)n(-c4cccc(C)c4)c3C)C(=O)N=C2S1 | 2 | -8 | 3 | -9 | 5 | 41*
O=C1C=CC2=C3c4cc(O)c(O)cc4CC3(O)COC2=C1O (centres undefined) | 11 | 42 | 67* | 58* | 91* | 48*
O=C(CSc1nnc(-c2ccco2)c(-c2ccco2)n1)c1ccccc1 | 5 | 45 | 8 | 30 | 85* | 20
Cc1nc(NC(=O)c2ccccc2)sc1-c1csc(Nc2ccc(C(=O)O)cc2)n1 | 1 | 80* | 43 | 92* | -6 | 12
Nc1ccc(O)c2c1C(=O)c1ccccc1C2=O | 37* | 80* | 73* | 13 | 89* | 9
N#Cc1cc2ccc(N3CCOCC3)cc2cc1C#N | 0 | -10 | 1 | 44* | 14 | 6
CCN(CC)c1ccc(C=NNc2ccc([N+](=O)[O-])cn2)cc1 | 4 | -10 | 1 | -17 | -7 | 3
CC(=O)Nc1ccc(C(=O)OCC(=O)N2CCN(C(=O)c3ccco3)CC2)cc1 | -2 | -7 | 0 | 2 | 6 | -3
O=C1C(Cc2ccccc2)Nc2ncnc(N3CCOCC3)c2N1Cc1ccc(Br)cc1 (centres undefined) | 0 | -2 | -1 | 5 | -1 | 5
Cc1nn(CCc2nn[nH]n2)c2nc(-c3ccc(C4CCCCC4)cc3)cc(C(F)(F)F)c12 | 1 | -7 | 3 | 40* | 9 | 28
COc1ccc2nc(C)cc(SCC(=O)N/N=C/c3ccc(O)c(O)c3)c2c1 | 2 | -3 | 57* | 12 | 10 | 6
Cc1nc(CC(=O)N/N=C/c2ccc(OCC(=O)O)cc2)cs1 | -1 | 24 | 1 | -1 | 5 | 2
Cc1cn(-c2cc(NC(=O)c3ccc(C)c(NC(=O)c4cccc(-c5cn[nH]c(=O)c5)c4)c3)cc(C(F)(F)F)c2)cn1 | 2 | 5 | -1 | 73* | 4 | 4
Cc1ccc2nc(-c3cc(-c4ccccc4)no3)cn2c1 | 2 | 0 | 6 | 62* | 27 | -1
COCCCNc1c2c3c(cccc3[nH]c1=O)C(=O)c1ccccc1-2 | i | -2 | -30 | -173 | + | 5
CC(C)CC1Nc2ncnc(N3CCCCC3)c2N(Cc2ccccc2)C1=O (centres undefined) | -2 | 0 | -2 | 4 | -2 | 0
O=C(COC(=O)Cn1cnc2ccccc21)Nc1cc(S(=O)(=O)N2CCOCC2)ccc1Cl | 8 | 4 | 2 | 11 | -3 | 1
CN(CC#CC1(O)c2ccccc2-c2ccccc21)Cc1ccccc1 | 1 | -9 | 0 | 1 | 6 | -9
COCCNC(=O)C(=O)NCC1OCCN1S(=O)(=O)c1ccc2c(c1)OCCO2 (centres undefined) | -3 | -8 | -1 | 5 | 2 | -3
O=C(OCCNc1nc(-c2ccccc2)nc2ccccc12)c1ccncc1 | -2 | -1 | 62* | 2 | -6 | 3
[O-][n+]1c(/C=C/c2ccccc2)ccc2ccccc21 | 1 | -4 | 0 | 1 | 11 | 1
COc1cccc(C(=O)C2CCCN(C(=O)CCC3=NNC(=O)CC3)C2)c1 (centres undefined) | -2 | 4 | -2 | 1 | 0 | -2
O=c1nc2c(-c3cccc(Br)c3)n[nH]n2c2ccccc12 | -2 | 6 | 6 | 45* | 1 | 3
CCN(Cc1ccccc1)C(=O)C1CCN(Cc2ccc(SC)cc2)CC1 | 0 | -5 | -1 | 42* | -1 | -2
COc1cccc(/C=C2/C(=O)NN(c3ccccc3)C2=O)c1 | 3 | -6 | -2 | 4 | -4 | -1
